Activity and GI50 data for two molecules are collected here from ChEMBL document CHEMBL5338772, “Stereochemical Control of Splice Modulation in FD-895 Analogues” (J Med Chem, 2023).

Calls of active or inactive are those of the source. No cut-off for these calls is given here.

For data set [1], the system named is HCT-116. Description: Downregulation of SF2 mRNA expression in human HCT-116 cells at 100 to 500 nM incubated for 24 hrs by qRT-PCR analysis. Type of data set: functional, cell-based. As to conditions: dose 100-500 nM. The procedure, abridged: (§1)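 HCT-116 cells in supplemented McCoy's 5a with 0.5% DMSO, treated 24 h at 100, 250 or 500 nM; untreated cells as control. Total RNA isolated, 1 µg DNase I-treated, reverse transcribed. qPCR on 5 ng cDNA with 2.5 µM each primer, 40 cycles of 95 °C 30 s, 55 °C 60 s, 72 °C 60 s. Splice-event primers for intron retention or exon skipping; SF2 primers measure total expression. 2^-CT method relative to GAPDH, untreated set at 1.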
(In qPCR the cycle at which signal appears reflects the starting amount.)

Data set [2] concerns HCT-116. The experiment in a line: Downregulation of PLK-1 mRNA expression in human HCT-116 cells at 100 to 500 nM incubated for 24 hrs by qRT-PCR analysis. Type of data set: functional, cell-based. The conditions noted are these: dose 100-500 nM. In short, it runs like this:
as §1

Data set [3] can be described thus: Cytotoxicity against human HCT-116 cells assessed as cell growth inhibition incubated for 72 hrs by MTS assay. Type of data set: toxicity, cell-based. In short, it runs like this: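 HCT-116 cells (ATCC; split every other day, no more than five generations, mycoplasma-tested) plated at 5 × 10³ cells/well in supplemented McCoy's 5a and grown 24 h at 37 °C, 5% CO₂. Compound added from DMSO (0.5% DMSO final) for 72 h. Cells washed with PBS, MTS reagent added for 2 h at 37 °C, A490 read against A690. GI₅₀ fitted from dose curves of 3 biological replicates.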
A general note: Tetrazolium dyes change colour on reduction, which living cells bring about.

For data set [4], the system named is HCT-116. Description: Cytotoxicity against human HCT-116 cells assessed as reduction in cell viability at 42 nM incubated for 4 hrs by MTS assay. In kind it is toxicity, cell-based. As to conditions: hct-116, 4 h, 0.042 µM.
Data set [5] relates to HCT-116. The experiment in a line: Cytotoxicity against human HCT-116 cells assessed as reduction in cell viability at 500 nM incubated for 24 hrs by MTS assay. Type of data set: toxicity, cell-based. The conditions noted are these: hct-116, 24 h, 0.5 µM. In short, it runs like this: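 HCT-116 cells plated at 5 × 10³ cells/well in supplemented McCoy's 5a and grown 24 h at 37 °C, 5% CO₂. Compound given at 500 nM, the top dose of the 24 h splicing series, in 0.5% DMSO for 24 h. Cells washed with PBS, MTS reagent added for 2 h at 37 °C, A490 read against A690.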

For data set [6], the system named is SF3A3 pre-mRNA. Description: Modulation of splicing in SF3A3 pre-mRNA in human HCT-116 cells assessed as intron 5 retention level at 42 nM incubated for 4 hrs by qRT-PCR analysis. Type of data set: functional, cell-based. As to conditions: filed as modulator.
The test system of data set [7] is SF3B1 pre-mRNA. The experiment in a line: Modulation of splicing in SF3B1 pre-mRNA in human HCT-116 cells assessed as intron 13 retention level at 42 nM incubated for 4 hrs by qRT-PCR analysis. Type of data set: functional, cell-based. As to conditions: filed as modulator. In short, it runs like this:
(§2)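 HCT-116 cells in supplemented McCoy's 5a, compound added from DMSO stock to a final 0.5% DMSO, 4 h at a single standardized concentration per analogue. Total RNA isolated and DNase-treated (1 µg). qPCR used 2.5 µM each primer on 5 ng cDNA, 40 cycles. Intron retention was computed by the 2^-CT method relative to GAPDH and expressed versus untreated cells set to 1.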

Data set [8] relates to DNAJB1 pre-mRNA. The experiment in a line: Modulation of splicing in DNAJB1 pre-mRNA in human HCT-116 cells assessed as intron 2 retention level at 42 nM incubated for 4 hrs by qRT-PCR analysis. In kind it is functional, cell-based. The conditions noted are these: filed as modulator.
Data set [9] relates to SF3A1 pre-mRNA. The experiment in a line: Modulation of splicing in SF3A1 pre-mRNA in human HCT-116 cells assessed as intron 6 retention level at 42 nM incubated for 4 hrs by qRT-PCR analysis. In kind it is functional, cell-based. As to conditions: filed as modulator.
Data set [10] has as its system SF3B2 pre-mRNA. The experiment in a line: Modulation of splicing in SF3B2 pre-mRNA in human HCT-116 cells assessed as intron 10 retention level at 42 nM incubated for 4 hrs by qRT-PCR analysis. Type of data set: functional, cell-based. The conditions noted are these: filed as modulator. In short, it runs like this: as §2
Data set [11] has as its system AURKA pre-mRNA. Description: Modulation of splicing in AURKA pre-mRNA in human HCT-116 cells assessed as effect on exon 4 skipping at 42 nM incubated for 4 hrs by qRT-PCR analysis. As to conditions: filed as modulator. Type of data set: functional, cell-based.
Data set [12] deals with DNAJB1 pre-mRNA. Description: Modulation of splicing in DNAJB1 pre-mRNA in human HCT-116 cells assessed as reduction in intron 2 retention level at 100 to 500 nM incubated for 24 hrs by qRT-PCR analysis. As to conditions: filed as modulator, dose 100-500 nM. Type of data set: functional, cell-based. In short, it runs like this: as §1
For data set [13], the system named is SF3B2 pre-mRNA. Description: Modulation of splicing in SF3B2 pre-mRNA in human HCT-116 cells assessed as increase in intron 10 retention level incubated for 24 hrs by qRT-PCR analysis. Type of data set: functional, cell-based. As to conditions: filed as modulator, dose 100-500 nM. The procedure, abridged: (§3)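 HCT-116 cells in supplemented McCoy's 5a with 0.5% final DMSO were treated for 24 h at 100, 250 or 500 nM. Total RNA isolated and DNase-treated (1 µg). qPCR used 2.5 µM each primer on 5 ng cDNA, 40 cycles. Intron retention was computed by the 2^-CT method relative to GAPDH and expressed versus untreated cells set to 1.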

Data set [14] relates to SF3B1 pre-mRNA. The experiment in a line: Modulation of splicing in SF3B1 pre-mRNA in human HCT-116 cells assessed as increase in intron 13 retention level incubated for 24 hrs by qRT-PCR analysis. Type of data set: functional, cell-based. The conditions noted are these: filed as modulator, dose 100-500 nM. The procedure, abridged: as §3
The test system of data set [15] is HCT-116. Description: Cytotoxicity against human HCT-116 cells assessed as reduction in cell viability at 9 uM incubated for 4 hrs by MTS assay. In kind it is toxicity, cell-based. As to conditions: hct-116, 4 h.
Data set [16] concerns DNAJB1 pre-mRNA. Description: Modulation of splicing in DNAJB1 pre-mRNA in human HCT-116 cells assessed as intron 2 retention at 100 to 500 nM incubated for 24 hrs by qRT-PCR analysis. In kind it is functional, cell-based. As to conditions: dose 100-500 nM. In short, it runs like this: as §1
The subject of data set [17] is SF3A3 pre-mRNA. The experiment in a line: Modulation of splicing in SF3A3 pre-mRNA in human HCT-116 cells assessed as intron 5 retention level at 9 uM incubated for 4 hrs by qRT-PCR analysis. In kind it is functional, cell-based. The conditions noted are these: filed as modulator. In short, it runs like this: as §2
Data set [18] relates to SF3B1 pre-mRNA. Description: Modulation of splicing in SF3B1 pre-mRNA in human HCT-116 cells assessed as intron 13 retention level at 9 uM incubated for 4 hrs by qRT-PCR analysis. The conditions noted are these: filed as modulator. In kind it is functional, cell-based. The procedure, abridged:
as §2

In data set [19] the test system is DNAJB1 pre-mRNA. Description: Modulation of splicing in DNAJB1 pre-mRNA in human HCT-116 cells assessed as intron 2 retention level at 9 uM incubated for 4 hrs by qRT-PCR analysis. In kind it is functional, cell-based. As to conditions: filed as modulator.
In data set [20] the test system is SF3A1 pre-mRNA. Description: Modulation of splicing in SF3A1 pre-mRNA in human HCT-116 cells assessed as intron 6 retention level at 9 uM incubated for 4 hrs by qRT-PCR analysis. In kind it is functional, cell-based. The conditions noted are these: filed as modulator.
Data set [21] deals with SF3B2 pre-mRNA. Description: Modulation of splicing in SF3B2 pre-mRNA in human HCT-116 cells assessed as intron 10 retention level at 9 uM incubated for 4 hrs by qRT-PCR analysis. Type of data set: functional, cell-based. The conditions noted are these: filed as modulator. In short, it runs like this:
as §2

Data set [22] has as its system AURKA pre-mRNA. The experiment in a line: Modulation of splicing in AURKA pre-mRNA in human HCT-116 cells assessed as effect on exon 4 skipping at 9 uM incubated for 4 hrs by qRT-PCR analysis. Type of data set: functional, cell-based. As to conditions: filed as modulator.
Data set [23] deals with SF3A3 pre-mRNA. Description: Modulation of splicing in SF3A3 pre-mRNA in human HCT-116 cells assessed as intron 5 retention at 100 to 500 nM incubated for 24 hrs by qRT-PCR analysis. In kind it is functional, cell-based. As to conditions: dose 100-500 nM. The procedure, abridged: as §1
The test system of data set [24] is SF3B2 pre-mRNA. The experiment in a line: Modulation of splicing in SF3B2 pre-mRNA in human HCT-116 cells assessed as intron 10 retention at 100 to 500 nM incubated for 24 hrs by qRT-PCR analysis. Type of data set: functional, cell-based. The conditions noted are these: dose 100-500 nM. In short, it runs like this:
as §3

The test system of data set [25] is SF3B1 pre-mRNA. Description: Modulation of splicing in SF3B1 pre-mRNA in human HCT-116 cells assessed as intron 13 retention at 100 to 500 nM incubated for 24 hrs by qRT-PCR analysis. In kind it is functional, cell-based. The conditions noted are these: dose 100-500 nM. The procedure, abridged: as §3
Data set [26] has as its system SF3A1 pre-mRNA. The experiment in a line: Modulation of splicing in SF3A1 pre-mRNA in human HCT-116 cells assessed as intron 6 retention at 100 to 500 nM incubated for 24 hrs by qRT-PCR analysis. In kind it is functional, cell-based. As to conditions: dose 100-500 nM. The procedure, abridged: as §1
In data set [27] the test system is HCT-116. The experiment in a line: Modulation of splicing in MCL-1L pre-mRNA in human HCT-116 cells assessed as intron 5 retention at 100 to 500 nM incubated for 24 hrs by qRT-PCR analysis. Type of data set: functional, cell-based. The conditions noted are these: dose 100-500 nM. In short, it runs like this:
as §1

For data set [28], the system named is HCT-116. Description: Upregulation of PLK-1 mRNA expression in human HCT-116 cells at 100 to 500 nM incubated for 24 hrs by qRT-PCR analysis. Type of data set: functional, cell-based. As to conditions: dose 100-500 nM. In short, it runs like this: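 24 h treatment of HCT-116 cells at 100, 250 or 500 nM, 0.5% final DMSO in supplemented McCoy's 5a. RNA isolated, DNase-treated, then qRT-PCR with 2.5 µM each primer on 5 ng cDNA. Levels by the 2^-CT method relative to GAPDH, normalized to untreated cells at 1.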

Broadly, the GI50 is the concentration giving 50% growth inhibition. Regarding `CC[C@H](OC)[C@@H](C)[C@H]1O[C@@H]1[C@@H](O)[C@H](C)/C=C/C=C(\C)[C@H]1OC(=O)C[C@H](O)CC[C@@](C)(O)[C@@H](OC(C)=O)/C=C/[C@@H]1C`, the outcome in the data set on HCT-116 [1] and in the data set with HCT-116 [2] was inactive. For the same molecule, in data set [3], the GI50 at 72 h came out at 0.0022 µM. Further, the Activity result in the data set with HCT-116 [4] was “Non-Toxic”; with HCT-116 [5] it was “Non-Toxic”; in the data set on SF3A3 pre-mRNA [6] it was under 3; in the data set with SF3B1 pre-mRNA [7], under 3; in the data set with DNAJB1 pre-mRNA [8], over 3; in the data set on SF3A1 pre-mRNA [9], over 3. The figures for the Activity in the data set with SF3B2 pre-mRNA [10], in the data set with SF3B2 pre-mRNA [13] and in the data set on SF3B1 pre-mRNA [14] were over 3, “Dose-Dependent Effect” and “Dose-Dependent Effect”, respectively. The outcome with AURKA pre-mRNA [11] and in the data set with DNAJB1 pre-mRNA [12] was Active.
As to `CC[C@H](OC)[C@@H](C)[C@@H]1O[C@H]1[C@@H](O)[C@H](C)/C=C/C=C(\C)[C@H]1OC(=O)C[C@H](O)CC[C@@](C)(O)[C@@H](OC(C)=O)/C=C/[C@@H]1C`, in [3], the GI50 at 72 h came out at 0.47 µM. Moreover, the Activity entry in the data set on HCT-116 [15] was “Non-Toxic”; in the data set on HCT-116 [5], “Non-Toxic”; with SF3A3 pre-mRNA [17], under 3; with SF3B1 pre-mRNA [18] it was under 3; in the data set with DNAJB1 pre-mRNA [19] it was over 3; in the data set on SF3A1 pre-mRNA [20] it was over 3. In addition, the Activity in the data set with SF3B2 pre-mRNA [21] was over 3. The outcome in the data set on DNAJB1 pre-mRNA [16], in the data set with SF3A3 pre-mRNA [23], in the data set on SF3B2 pre-mRNA [24], with SF3B1 pre-mRNA [25], in the data set on SF3A1 pre-mRNA [26] and in the data set on HCT-116 [27] was inactive. Besides, the outcome in the data set with AURKA pre-mRNA [22] and in the data set on HCT-116 [28] was Active.
